Reference: article PMC6839450 (ACS chemical biology, 2015)

Key:
Test in all cases: Cell viability
Settings in all cases: Ac-peptide, up to 20 μM, 24 h, CellTiter-Glo
Bax−/−Bak−/− (DKO) MEFs = assay type: cell-based, mouse
How it was run: (§1)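 Cells in OptiMEM with penicillin/streptomycin: MEFs (wild-type or Bax−/−Bak−/−) at 2.5 × 10^3 per well, adhered overnight and washed; OCI-AML3 at 1 × 10^4 per well. Serial dilutions of peptide from a 10 mM DMSO stock, or vehicle, were applied for 2 h at 37 °C serum-free, then FBS was added to 10%. CellTiter-Glo luminescence was read 24 h post-treatment.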

wild-type MEFs = assay type: cell-based, mouse
How it was run: as §1

OCI-AML3 cells = assay type: cell-based
How it was run: as §1

BIM BH3_2: unmodified BIM BH3 domain peptide, amino acids 145–164; N-terminal cap depends on the assay
no effect: Effect on viability of Bax−/−Bak−/− (DKO) MEFs (in words) (Bax−/−Bak−/− (DKO) MEFs) | Effect on viability of wild-type MEFs (in words) (wild-type MEFs) | Effect on viability of OCI-AML3 cells (in words) (OCI-AML3 cells)
